From ChEMBL document CHEMBL1123901, “Inhibition of delayed hypersensitivity reactions by cinnamyl 1-thioglycosides” (J Med Chem, 1987)

What was measured:
Assay type in all cases: functional
Cavia porcellus [1] = species on record: Cavia porcellus; assay: Inhibitory activity against [3H]thymidine uptake by cinnamyl 1-thioglycosides in guinea pig T cell proliferation
Method in brief: (§1)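 Strain 2 female guinea pigs were immunized with 100 μg OVA in CFA split over the footpads. At day 14 they received mineral oil ip, and the exudate was collected 4 days later. T cells were enriched on nylon wool. 2×10^5 cells per well were cultured with 10% irradiated (2100 rads) exudate cells, OVA (10 μg/mL) and compound, for 72 h at 37 °C in 5% CO2. [3H]thymidine (1 μCi) was added 18-24 h before harvest. Triplicate wells; mean Δcpm ± SD.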

Cavia porcellus [2] = species on record: Cavia porcellus; assay: Effect on guinea pig T cell proliferation was tested by measuring the incorporation of [3H]thymidine uptake at the concentration of 750 uM; method in brief: as §1
Cavia porcellus [3] = species on record: Cavia porcellus; assay: Effect on guinea pig T cell proliferation was tested by measuring the incorporation of [3H]thymidine uptake at the concentration of 1000 uM; method in brief: as §1
Cavia porcellus [4] = species on record: Cavia porcellus; assay: Effect on guinea pig T cell proliferation was tested by measuring the incorporation of [3H]-thymidine uptake at the concentration of 0 uM; method in brief: as §1
Cavia porcellus [5] = species on record: Cavia porcellus; assay: Effect on guinea pig T cell proliferation was tested by measuring the incorporation of [3H]thymidine uptake at the concentration of 10 uM; method in brief: as §1
Cavia porcellus [6] = species on record: Cavia porcellus; assay: Effect on guinea pig T cell proliferation was ested by measuring the incorporation of (+/)-[3H]thymidine uptake at the concentration of 100 uM; method in brief: as §1
Cavia porcellus [7] = species on record: Cavia porcellus; assay: Effect on guinea pig T cell proliferation was tested by measuring the incorporation of [3H]thymidine uptake at the concentration of 500 uM; method in brief: as §1
Cavia porcellus [8] = species on record: Cavia porcellus; assay: Effect on guinea pig T cell proliferation was tested by measuring the incorporation of [3H]thymidine uptake at the concentration of 250 uM; method in brief: as §1
Cavia porcellus [9] = species on record: Cavia porcellus; assay: [3H]thymidine uptake was determined by liquid scintillation spectroscopy in Macrophages pretreated with 500 uM 2 at 37 degree C for 18 h
Method in brief: (§2)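 Guinea pig PELs and irradiated (2100 rads) exudate macrophages were each preincubated with compound (1 mM or 500 μM, depending on agent) for 18 h at 37 °C, then washed. Macrophages were pulsed with OVA 100 μg/mL for 1 h at 37 °C and washed. Cells were viability-adjusted by trypan blue and mixed, with or without OVA 10 μg/mL. Culture ran 72 h at 37 °C with [3H]thymidine read by scintillation, as mean Δcpm × 10^-3.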

Cavia porcellus [10] = species on record: Cavia porcellus; assay: [3H]thymidine uptake was determined by liquid scintillation spectroscopy in Macrophages; method in brief: as §2
Cavia porcellus [11] = species on record: Cavia porcellus; assay: [3H]-Thymidine uptake was determined by liquid scintillation spectroscopy in compound 2 pretreated Macrophages plus OVA (ug/mL) pretreated with 500 uM 2 at 37 degree C for 18 h; method in brief: as §2
Mus musculus [12] = assay: Percent reduction in mice after oral administration 3 mg/kg
Method in brief: (§3)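 DTH in A/J female mice (20-23 g): cyclophosphamide 200 mg/kg sc, then iv sensitization with 10^8 washed SRBC 3 days later. On day 6 after sensitization, one hind footpad challenged with 10^8 SRBC in 20 μL, the other given saline. Dosing ip or po to overnight-fasted mice 20 min before challenge. Swelling read at 24 and 48 h as antigen minus saline footpad (mm × 10), by constant-pressure caliper.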

Mus musculus [13] = assay: Compound was administered intraperitoneally to mice before increase in foot-pad thickness at a dose of 3 mg/kg; details: route intraperitoneal; method in brief: as §3
Mus musculus [14] = assay: Compound was administered intraperitoneally to mice before increase in foot-pad thickness at a dose of 30 mg/kg; details: route intraperitoneal; method in brief: as §3
Cavia porcellus [15] = species on record: Cavia porcellus; assay: [3H]thymidine uptake was determined by liquid scintillation spectroscopy in compound 2 pretreated OVA pulsed Macrophages plus OVA (10 ug/mL); method in brief: as §2
Mus musculus [16] = assay: Percent reduction in mice after intraperitoneal administration 3 mg/kg; method in brief: as §3
Mus musculus [17] = assay: Compound was administered orally to mice before increase in foot-pad thickness at a dose of 10 mg/kg; details: route oral; method in brief: as §3
Mus musculus [18] = assay: Compound was administered orally to mice before increase in foot-pad thickness at a dose of 30 mg/kg; details: route oral; method in brief: as §3
Mus musculus [19] = assay: Compound was administered orally to mice before increase in foot-pad thickness at a dose of 3 mg/kg; details: route oral; method in brief: as §3
Cavia porcellus [20] = species on record: Cavia porcellus; assay: [3H]thymidine uptake was determined by liquid scintillation spectroscopy in OVA pulsed Macrophages pretreated with 500 uM 2 at 37 degree C for 18 h; method in brief: as §2
Mus musculus [21] = assay: Percent reduction in mice after oral administration of 30 mg/kg; method in brief: as §3
Mus musculus [22] = assay: Percent reduction in mice after oral administration 10 mg/kg; method in brief: as §3
Cavia porcellus [23] = species on record: Cavia porcellus; assay: [3H]thymidine uptake was determined by liquid scintillation spectroscopy in ovalbumin pulsed Macrophages
Method in brief: (§4)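 Pretreatment protocol. Strain 2 female guinea pigs immunized with OVA in CFA (100 μg OVA; 0.1 mL/foot); mineral oil given ip at day 14, peritoneal exudate collected 4 days later. Nylon-wool-enriched T cells (PELs) and irradiated (2100 rads) exudate macrophages each incubated with sugar derivative 18 h at 37 °C, then washed. Macrophages pulsed with OVA 100 μg/mL for 1 h at 37 °C and washed. Viability adjusted by trypan blue; populations mixed and cultured 72 h at 37 °C. [3H]thymidine (1 μCi) added 18-24 h before harvest; read by liquid scintillation as mean Δcpm ×10^-3.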

Cavia porcellus [24] = species on record: Cavia porcellus; assay: [3H]-Thymidine uptake was determined by liquid scintillation spectroscopy in ovalbumin (OVA) pulsed compound 2 treated Macrophages; method in brief: as §2
Mus musculus [25] = assay: Compound was administered intraperitoneally to mice before increase in foot-pad thickness at a dose of 10 mg/kg; details: route intraperitoneal; method in brief: as §3
Mus musculus [26] = assay: Percent reduction in mice after intraperitoneal administration 10 mg/kg; method in brief: as §3
Mus musculus [27] = assay: Percent reduction in mice after intraperitoneal administration of 30 mg/kg; method in brief: as §3
Cavia porcellus [28] = species on record: Cavia porcellus; assay: [3H]thymidine uptake was determined by liquid scintillation spectroscopy in compound 2 treated Macrophages; method in brief: as §2
Cavia porcellus [29] = species on record: Cavia porcellus; assay: [3H]thymidine uptake was determined by liquid scintillation spectroscopy in 3 treated Macrophages plus OVA (10 ug/mL); method in brief: as §2
Cavia porcellus [30] = species on record: Cavia porcellus; assay: [3H]-Thymidine uptake was determined by liquid scintillation spectroscopy in OVA pulsed compound 2 pretreated Macrophages pretreated with 500 uM 2 at 37 degree C for 18 h; method in brief: as §2
Cavia porcellus [31] = species on record: Cavia porcellus; assay: Effect on guinea pig T cell proliferation was tested by measuring the incorporation of [3H]-thymidine uptake at the concentration of 100 uM; method in brief: as §1
Cavia porcellus [32] = species on record: Cavia porcellus; assay: [3H]thymidine uptake was determined by liquid scintillation spectroscopy in compound 2 treated Macrophages pretreated with 500 uM 2 at 37 degree C for 18 h; method in brief: as §2
Cavia porcellus [33] = species on record: Cavia porcellus; assay: [3H]thymidine uptake was determined by liquid scintillation spectroscopy in 2 pretreated OVA pulsed Macrophages plus OVA (10 ug/mL) pretreated with 500 uM 2 at 37 degree C for 18 h; method in brief: as §2
Cavia porcellus [34] = species on record: Cavia porcellus; assay: Inhibitory activity against [3H]thymidine uptake by cinnamyl 1-thioglycosides using guinea pig T cell proliferation assay
Mus musculus [35] = assay: Compound was administered orally to mice before increase in foot-pad thickness at a dose of 2.5 mg/kg; details: route oral; method in brief: as §3
Mus musculus [36] = assay: Percent reduction in mice after oral administration 2.5 mg/kg; method in brief: as §3
Cavia porcellus [37] = species on record: Cavia porcellus; assay: [3H]-Thymidine uptake was determined by liquid scintillation spectroscopy in Macrophages pretreated with 500 uM of 4 at 37 degree C for 18 h; details: in the assay text read “1 mM” for “500 uM”; method in brief: as §2
Cavia porcellus [38] = species on record: Cavia porcellus; assay: [3H]thymidine uptake was determined by liquid scintillation spectroscopy in compound 4 treated Macrophages pretreated with 500 uM of 4 at 37 degree C for 18 h; details: in the assay text read “1 mM” for “500 uM”; method in brief: as §2
Cavia porcellus [39] = species on record: Cavia porcellus; assay: [3H]thymidine uptake was determined by liquid scintillation spectroscopy in 4 pretreated OVA pulsed Macrophages plus OVA (10 ug/mL) pretreated with 500 uM of 4 at 37 degree C for 18 h; details: in the assay text read “1 mM” for “500 uM”; method in brief: as §2
Cavia porcellus [40] = species on record: Cavia porcellus; assay: [3H]thymidine uptake was determined by liquid scintillation spectroscopy in compound 4 pretreated OVA pulsed Macrophages plus OVA (10 ug/mL); method in brief: as §2
Cavia porcellus [41] = species on record: Cavia porcellus; assay: [3H]-Thymidine uptake was determined by liquid scintillation spectroscopy in OVA pulsed compound 4 pretreated Macrophages pretreated with 500 uM of 4 at 37 degree C for 18 h; details: in the assay text read “1 mM” for “500 uM”; method in brief: as §2
Cavia porcellus [42] = species on record: Cavia porcellus; assay: [3H]thymidine uptake was determined by liquid scintillation spectroscopy in ovalbumin (OVA) pulsed compound 4 treated Macrophages; method in brief: as §4

| SMILES | Activity (Cavia porcellus [2]) | Activity (Cavia porcellus [3]) | Activity (Cavia porcellus [4]) | Activity (Cavia porcellus [5]) | Activity (Cavia porcellus [7]) | Activity (Cavia porcellus [8]) | Delta cpm x10e-3 (Cavia porcellus [10]) | Reduction (Mus musculus [12]) [%] | Activity (Mus musculus [13]) [mm x10] | Activity (Mus musculus [14]) [mm x10] | Reduction (Mus musculus [16]) [%] | Activity (Mus musculus [17]) [mm x10] | Activity (Mus musculus [18]) [mm x10] | Activity (Mus musculus [19]) [mm x10] | Reduction (Mus musculus [21]) [%] | Reduction (Mus musculus [22]) [%] | Delta cpm x10e-3 (Cavia porcellus [23]) | Activity (Mus musculus [25]) [mm x10] | Reduction (Mus musculus [26]) [%] | Reduction (Mus musculus [27]) [%] | other results |
| --- | --- | --- | --- | --- | --- | --- | --- | --- | --- | --- | --- | --- | --- | --- | --- | --- | --- | --- | --- | --- | --- |
| [N-]=[N+]=NCC1OC(SC/C=C/c2ccccc2)C(O)C(O)C1O (stereo unspecified) | 0 Δcpm x 10^-3 | 0.06 Δcpm x10e-3 | 33.5 Δcpm x10e-3 | 21 Δcpm x10e-3 | 2.26 Δcpm x10e-3 | 14.3 Δcpm x10e-3 | – | – | – | – | – | – | – | – | – | – | – | – | – | – | IC50 (Cavia porcellus [1]; Cavia porcellus, T-cell, 72 h): 240 µM; Activity (Cavia porcellus [6]): 21.1 Δcpm x10e-3 |
| OCC1OC(SC/C=C/c2ccccc2)C(O)C(O)C1O (stereo in doubt; 2) | 0 Δcpm x 10^-3 | 0.18 Δcpm x10e-3 | 82.4 Δcpm x10e-3 | 95.9 Δcpm x10e-3 | 0.04 Δcpm x10e-3 | 17.6 Δcpm x10e-3 | 1.31 | 27 | 7.3 | 2.07 | 0 | 0.82 | 0.82 | 0.85 | 30 | 30 | 41.36 | 2.46 | 56 | 63 | Delta cpm x10e-3 (Cavia porcellus [9]): 1.16; Delta cpm x10e-3 (Cavia porcellus [11]): 8.7; Delta cpm x10e-3 (Cavia porcellus [15]): 18.94; Delta cpm x10e-3 (Cavia porcellus [20]): 30.35; Delta cpm x10e-3 (Cavia porcellus [24]): 27.8; Delta cpm x10e-3 (Cavia porcellus [28]): 1.89; Delta cpm x10e-3 (Cavia porcellus [29]): 14.5; Delta cpm x10e-3 (Cavia porcellus [30]): 14.2; Activity (Cavia porcellus [31]): 63.6 Δcpm x10e-3; Delta cpm x10e-3 (Cavia porcellus [32]): 1.07; Delta cpm x10e-3 (Cavia porcellus [33]): 12.06; IC50 (Cavia porcellus [34]): 198 µM |
| C[C@@H]1C[C@H]2[C@@H]3CCC4=CC(=O)C=C[C@]4(C)[C@@]3(F)[C@@H](O)C[C@]2(C)[C@@]1(O)C(=O)CO [DEXAMETHASONE] | – | – | – | – | – | – | – | – | – | – | – | – | – | – | – | – | – | – | – | – | Activity (Mus musculus [35]): 0.3 mm x10; Reduction (Mus musculus [36]): 68% |
| CC1OC(SC/C=C/c2ccccc2)C(O)C(O)C1O (stereo in doubt; 4) | 0.02 Δcpm x 10^-3 | 0.06 Δcpm x10e-3 | 72.8 Δcpm x10e-3 | 93.6 Δcpm x10e-3 | 1.51 Δcpm x10e-3 | 5.8 Δcpm x10e-3 | 6.67 | 16 | 4.6 | 2.34 | 13 | 0.96 | 0.77 | 0.98 | 34 | 18 | 141.55 | 2.78 | 47 | 56 | Delta cpm x10e-3 (Cavia porcellus [37]): 4.75; Delta cpm x10e-3 (Cavia porcellus [38]): 2.81; IC50 (Cavia porcellus [1]; t-cell): 160 µM; Delta cpm x10e-3 (Cavia porcellus [39]): 49.95; Delta cpm x10e-3 (Cavia porcellus [40]): 139.97; Delta cpm x10e-3 (Cavia porcellus [28]): 4.89; Delta cpm x10e-3 (Cavia porcellus [41]): 33.97; Activity (Cavia porcellus [31]): 62.1 Δcpm x10e-3; Delta cpm x10e-3 (Cavia porcellus [42]): 104.36 |
